Hits are enriched below; roughly 1.7% of the tested compounds scored in any of these assays.
IDE cell activ: human IDE activators in live cells, primary screen, fluorescence polarization, HEK cells, FAbeta-B substrate | 0.073% of 340,000 active | Insulin-degrading enzyme (Homo sapiens), P14735 | activation, % at 5.96 µM | FAbeta-B cleavage; 0% vehicle, 100% cell-free pure enzyme wells;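 active = activation above the mean of all tested compounds plus 3 SD, set per screening campaign, cut at about 17% in these data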
CSN inh: inhibitors of CSN-mediated cullin deneddylation, primary screen, biochemical, fluorescence polarization, uHTS; inhibition, % at 12.5 µM; 0.38% of 360,000 active; Purified CSN, SCF-Nedd8-OG deneddylation; AID 651999, 2013;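 active = pattern-corrected inhibition above about 35%, with an unprinted fluorescence ratio check between 0.5 and 1.5, limit read from the data, passing the limit was not always enough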;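 also: 0% = enzyme with substrate and 100% = substrate without enzyme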
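Assay system: purified human Csn5 enzyme expressed in HEK293T cells; measure: % inhibition; also added: SCFSkp2-Nedd8OG substrate at 10 nM final; technique: fluorescence polarization; times: reaction 90 min, room temperature; medium: Tris buffer pH 7.5, NaCl, DTT, Tween-20, trehalose, ovalbumin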
HNF4A DNA FP: change in binding of human HNF4A to DNA, primary screen, biochemical, fluorescence polarization, FITC-DNA | 0.3% of 360,000 active | activity change, % at 10 µM | 1 h | Hepatocyte nuclear factor 4-alpha (Homo sapiens), P41235; in the data active = activity change above about 30%, passing the limit was not always enough
Target sequence (P41235 whole entry, looked up): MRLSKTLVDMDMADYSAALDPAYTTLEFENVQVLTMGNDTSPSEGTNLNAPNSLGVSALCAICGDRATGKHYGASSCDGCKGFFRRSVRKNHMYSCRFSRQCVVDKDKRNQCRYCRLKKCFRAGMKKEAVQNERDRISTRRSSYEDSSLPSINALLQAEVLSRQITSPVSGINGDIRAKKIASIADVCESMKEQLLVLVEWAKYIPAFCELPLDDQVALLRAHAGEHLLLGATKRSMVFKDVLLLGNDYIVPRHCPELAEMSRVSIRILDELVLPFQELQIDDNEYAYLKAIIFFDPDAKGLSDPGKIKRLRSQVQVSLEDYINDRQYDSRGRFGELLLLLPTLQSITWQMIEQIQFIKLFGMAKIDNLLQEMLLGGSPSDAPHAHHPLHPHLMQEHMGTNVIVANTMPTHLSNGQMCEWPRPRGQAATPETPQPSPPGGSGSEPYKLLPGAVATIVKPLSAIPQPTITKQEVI
TPT1 inh: Candida albicans TPT1 enzyme inhibitors, primary screen, biochemical, fluorescence polarization; tRNA 2'-phosphotransferase TPT1 (Candida albicans SC5314); 0.81% of 300,000 active; recombinant caTPT1, FP RNA substrate dephosphorylation; AID 1962, 2009; inhibition, % at 5 µM;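 active = inhibition above the mean of all tested compounds plus 3 SD, set per screening campaign, cut at about 24% in these data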;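 also: plate controls were DMSO alone for no effect and ferristatin control at 100 nM for full effect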
IDE cell inh: human IDE inhibitors in live cells, primary screen, fluorescence polarization, HEK cells, FAbetaB substrate. Insulin-degrading enzyme (Homo sapiens), P14735. FAbetaB cleavage. inhibition, % at 5.59 µM. 0.41% of 320,000 active;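 active = percent inhibition above the average of all tested compounds plus 3 SD, set per screening campaign, cut at about 16% in these data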;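 also: IDE supplied by intact live HEK cells; FP after avidin binding of uncleaved biotin substrate so inhibition keeps polarization high; 0% = DMSO wells and 100% = 60 µM reference IDE inhibitor Ii1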
Rpn11 block: Rpn11 (PSMD14) deubiquitinase inhibitors, primary screen, biochemical, fluorescence polarization, uHTS; 26S proteasome non-ATPase regulatory subunit 14 (Homo sapiens), O00487; human 26S proteasome, Ub4-pepOG fluorescence polarization; 20S core pre-blocked with epoxomicin; inhibition, % at 20 µM; 0.59% of 360,000 active; AID 588493, 2011;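 active = inhibition at 20 µM, scaled to each plate's controls, above about 33%, limit read from the data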
TPT1 inh confirm: Candida albicans TPT1 inhibitors, confirmation, biochemical, fluorescence polarization, triplicate | shares compounds with TPT1 inh | recombinant caTPT1, RNase T1 coupled | inhibition, % at 5 µM | 74% of 2,400 active | AID 2149, 2009;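 active = inhibition above the primary screen limit, the mean inhibition of all tested compounds plus 3 SD, cut at about 25% in these data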
RNase T1 inh: RNase T1 inhibitors, counter-screen for TPT1 inhibitor project, biochemical, fluorescence polarization; shares compounds with TPT1 inh; RNase T1 cleavage, 1536-well; inhibition, % at 5 µM; 83% of 2,400 active;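 active = inhibition above the solvent-only control well mean plus 3 SD, limit set per screening run, cut at about 23% in these data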;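 also: plate controls were DMSO wells with enzyme for no effect and wells without RNase T1 for full effect; inhibitors block cleavage so intact labeled substrate keeps polarization high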
Target sequence (P00651 whole entry, looked up): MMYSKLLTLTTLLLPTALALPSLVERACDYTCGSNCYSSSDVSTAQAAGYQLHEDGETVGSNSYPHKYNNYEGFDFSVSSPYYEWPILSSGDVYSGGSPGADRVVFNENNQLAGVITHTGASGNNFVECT
IDE inh confirm: human IDE inhibitors in live cells, confirmation, fluorescence polarization, HEK cells, FAbetaB substrate. shares compounds with IDE cell inh. FAbetaB cleavage. inhibition, % at 5.59 µM. 51% of 1,200 active;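 active = mean inhibition across triplicate wells above the cutoff set by the earlier primary insulin-degrading enzyme screen, cut at about 16% in these data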;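 also: 0% = DMSO wells and 100% = 60 µM reference IDE inhibitor Ii1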
HEK cytotox: cytotoxicity in HEK cells, cytotoxicity control for IDE inhibitor project, cell-based, luminescence; HEK293 cytotoxicity, ATP luminescence; 28% of 1,200 active; inhibition, % at 5.59 µM; shares compounds with IDE cell inh; in the data active = inhibition above about 22%;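 also: 0% = vehicle wells and 100% = reference cytotoxic drug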
Rpn11 inh conf: Rpn11 (PSMD14) deubiquitinase inhibitors, confirmation, biochemical, fluorescence polarization, single concentration; shares compounds with Rpn11 block; purified human 26S proteasome, Ub4-pepOG fluorescence polarization; proteasome pretreated with epoxomicin; inhibition, % at 20 µM; 29% of 1,900 active; AID 602318, 2012
MMP-2 counter: MMP-2 enzyme inhibition, confirmation, counter-screen for RPN11 inhibitor project, biochemical, fluorescence, single concentration | AID 602330, 2012 | recombinant MMP-2, FRET peptide cleavage fluorescence | inhibition, % at 20 µM | shares compounds with Rpn11 block | 4% of 1,900 active;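 also: human MMP-2 activated beforehand with APMA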
Thrombin inh: bovine thrombin protease inhibition, confirmation, counter-screen for Rpn11 inhibitor project, biochemical, fluorescence polarization, single concentration; shares compounds with Rpn11 block; bovine thrombin cleavage of Ub4-pepOG; inhibition, % at 20 µM; 13% of 1,900 active; AID 602333, 2012;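 active = mean inhibition at least 40% at 20 µM, or signal 3 deviations below plate average, so some actives read negative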;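 also: plate controls were thrombin with DMSO for no effect and buffer wells lacking thrombin for full effect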
* hit, by the source's call; · = no result shown; + = active, no number. Rule as the data show it, unless noted: active = inhibition above about 40%; inactive = the rest.

SMILES | IDE cell activ | CSN inh | HNF4A DNA FP | TPT1 inh | IDE cell inh | Rpn11 block | TPT1 inh confirm | RNase T1 inh | IDE inh confirm | HEK cytotox | others
O=C1[C@@H]2Cc3c([nH]c4ccccc34)C(c3ccccc3)N2C(=O)CN1CCO (stereo not given in full) | -4 | 3 | 2 | 1 | 4 | 6 | · | · | · | ·
CCN(CC)c1ccc(/C=C2/C(=O)c3ccc(C(=O)O)cc3C2=O)cc1 | -71 | 90 | 82* | 136* | 138* | · | 121* | 114* | 26* | 16
O=C(NCCN1CCOCC1)c1ccccc1[N+](=O)[O-] | -1 | 1 | 0 | 2 | -1 | -1 | · | · | · | ·
CSc1nsc(/C=C/Nc2ccc(F)cc2F)c1C#N | 0 | 31 | 42* | 54* | 4 | 55* | 72* | 89* | · | · | Rpn11 inh conf=-20;MMP-2 counter=-13;Thrombin inh=-21
Cc1csc(-c2nc3ccccc3n2C(C)c2nc3ccccc3[nH]2)c1 (stereo not given) | · | 1 | 5 | · | · | · | · | · | · | ·
O=C(NN1C(=O)/C(=C\c2ccc(O)c([N+](=O)[O-])c2)SC1=S)c1ccccc1Cl | 1 | 23 | 28 | 49* | -2 | 52* | 53* | 63* | · | · | Rpn11 inh conf=70*;MMP-2 counter=11;Thrombin inh=53*
COCCNC(=O)C1CCCN(C(=O)c2ccc(F)c(C)c2)CC1 (stereo not given) | · | -1 | 1 | · | · | -11 | · | · | · | ·
COc1cc(NC2=Nc3cccc4cccc2c34)cc(OC)c1OC | -2 | 4 | 9 | 31* | -1 | 42* | 32* | 43* | · | · | Rpn11 inh conf=40;MMP-2 counter=16;Thrombin inh=24
O=c1oc2c(CN3CCCCC3)c(O)ccc2cc1-c1nc2ccccc2[nH]1 | -25 | -4 | -44 | · | · | -62 | · | · | · | ·
Cc1c2ccccc2cc[n+]1CCCS(=O)(=O)[O-] | -2 | 2 | -5 | -2 | -2 | -2 | · | · | · | ·
O=C1C2C3CC(C2C(=O)N1c1cccc(Cl)c1)[C@H](O)C3O (stereo not given in full) | 6 | 1 | 0 | -6 | -1 | -8 | · | · | · | ·
O=C(C[C@H]1C[C@H](C(=O)N2CCOCC2)[C@@]2(CCC3CCCC3)c3[nH]c4cc(-c5ccco5)ccc4c3CCN2C1=O)NCCc1ccccn1 | 7 | 8 | 6 | · | · | 11 | · | · | · | ·
COc1ccc(C2=NN(c3nc(-c4ccccc4)c(CC(=O)O)s3)C(c3ccco3)C2)cc1 (stereo not given) | 1 | 43* | 19 | 60* | 9 | 69* | 37* | 49* | · | · | Rpn11 inh conf=25;MMP-2 counter=24;Thrombin inh=17
Cc1cc2c(cc1C)-c1nnnn1C(N1CCCCC1)C(=O)N2 (stereo not given) | · | -6 | -1 | · | · | · | · | · | · | ·
COc1cc(/C=C2/C(=O)N(c3cccc(Br)c3)N=C2C)cc(OC)c1O | -31 | 30 | 6 | 70* | 1 | 78* | 86* | 91* | · | · | Rpn11 inh conf=80*;MMP-2 counter=8;Thrombin inh=60*
Oc1ccc(/C=N/Nc2ccnc3cc(Cl)ccc23)c(O)c1O | 1 | 14 | 6 | 33* | 5 | 41* | 14 | 20 | · | · | Rpn11 inh conf=10;MMP-2 counter=10;Thrombin inh=3
CCOC(=O)C1=C(C)N=c2s/c(=C\c3ccc(OCC(=O)O)c(OC)c3)c(=O)n2C1c1ccc(OC)cc1 (stereo not given) | -9 | 7 | 1 | 25* | 16 | 41* | 44* | 53* | · | · | Rpn11 inh conf=8;MMP-2 counter=-51;Thrombin inh=11
O=C(Nc1nccs1)c1ccc(-c2ccc([N+](=O)[O-])cc2)o1 | 3 | 17 | 29 | 37* | -2 | 73* | 34* | 48* | · | · | Rpn11 inh conf=-14;MMP-2 counter=-4;Thrombin inh=+
COc1ccccc1NS(=O)(=O)c1cc([N+](=O)[O-])ccc1N/N=C/c1c[nH]c2ccccc12 | 0 | 22 | 72* | 129* | 2 | 47* | 106* | 107* | · | · | Rpn11 inh conf=19;MMP-2 counter=-37;Thrombin inh=9
Cc1cc(-c2sccc2Br)nc(-n2cccc2)n1 | 0 | 7 | 4 | · | · | 13 | · | · | · | ·
Cc1ccc(S(=O)(=O)N/N=C\c2cn(CC(N)=O)c3ccccc23)cc1C | -3 | 0 | -2 | 0 | 1 | 7 | · | · | · | ·
O=C(N/N=C/c1sc(=O)n(-c2ccccc2)c1Cl)c1ccncc1 | -1 | 14 | 21 | 32* | 2 | 57* | 69* | 81* | · | · | Rpn11 inh conf=25;MMP-2 counter=-26;Thrombin inh=12
O=c1c2ccccc2sn1-c1cccc(Cl)c1 | · | -1 | 1 | · | · | -7 | · | · | · | ·
COC(=O)c1ccc(N2NC(=O)/C(=C/c3cc(OC)c(O)c(OC)c3)C2=O)cc1 | -8 | 21 | -1 | 103* | 11 | 54* | 99* | 121* | · | · | Rpn11 inh conf=62*;MMP-2 counter=-23;Thrombin inh=5
CCSC1=NSC2=NC(=O)/C(=C\c3coc4ccccc4c3=O)C(=N)N12 | -65 | -66 | 51 | 55* | 55* | 9 | 2 | 14 | 51* | 6
COC(=O)[C@]12CCCCC=C1N(Cc1ccc3c(c1)OCO3)C(=O)[C@H](CC(=O)NCc1ccc(OC)c(OC)c1)C2 | · | 7 | 4 | · | · | · | · | · | · | ·
COC(=O)C1=C(C)N=c2s/c(=C/c3ccoc3)c(=O)n2C1c1ccccc1 (stereo not given) | -10 | 58* | 45* | 58* | 28* | 107* | 61* | 73* | 29* | 14 | Rpn11 inh conf=48*;MMP-2 counter=-15;Thrombin inh=47*

High-throughput results from PubChem BioAssay.
